Assay [1] addresses Toll-like receptor 5 (Homo sapiens) (UniProt O60602). The assay is described as follows: Activation of human TLR5 transfected in HEK293 cells at 10 uM after 20 to 24 hrs by SEAP assay. Format: cell-based.
In assay [2] the target is T1, Toll-like receptor 4 (Mus musculus) (UniProt Q9QUK6).
T1 sequence (whole entry): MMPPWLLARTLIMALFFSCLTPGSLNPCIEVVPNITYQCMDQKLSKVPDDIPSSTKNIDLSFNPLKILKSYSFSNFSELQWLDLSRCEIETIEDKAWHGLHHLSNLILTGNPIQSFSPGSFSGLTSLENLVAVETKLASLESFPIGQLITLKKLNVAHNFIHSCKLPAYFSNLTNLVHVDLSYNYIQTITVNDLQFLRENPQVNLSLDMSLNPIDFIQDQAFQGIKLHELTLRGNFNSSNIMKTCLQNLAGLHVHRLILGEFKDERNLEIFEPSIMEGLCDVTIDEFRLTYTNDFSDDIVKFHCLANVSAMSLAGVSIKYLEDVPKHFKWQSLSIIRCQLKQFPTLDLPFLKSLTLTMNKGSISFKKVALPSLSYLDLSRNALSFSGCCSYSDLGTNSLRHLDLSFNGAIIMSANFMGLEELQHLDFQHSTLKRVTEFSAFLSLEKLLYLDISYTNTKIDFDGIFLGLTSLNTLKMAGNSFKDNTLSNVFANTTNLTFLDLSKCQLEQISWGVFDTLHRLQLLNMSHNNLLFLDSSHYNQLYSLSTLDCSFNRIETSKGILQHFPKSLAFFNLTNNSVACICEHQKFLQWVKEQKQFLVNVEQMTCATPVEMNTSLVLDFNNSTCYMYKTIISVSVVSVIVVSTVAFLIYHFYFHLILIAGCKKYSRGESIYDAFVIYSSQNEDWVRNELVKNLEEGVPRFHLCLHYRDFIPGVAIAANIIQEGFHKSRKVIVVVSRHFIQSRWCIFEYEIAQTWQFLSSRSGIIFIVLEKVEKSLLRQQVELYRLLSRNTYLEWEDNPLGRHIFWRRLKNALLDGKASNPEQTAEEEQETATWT
Briefly: Activation of TLR4-mediated type 1 IFN release in C57BL/6 mouse BMDC cells after overnight incubation by luciferase reporter gene assay. Format: cell-based. A digest of the protocol:
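Wild-type BMDC incubated overnight with graded concentrations (0.5% DMSO vehicle); 50 μL supernatant put on L929-ISRE luciferase reporter cells (5 × 10^4/well, DMEM-10) for 6 h; luciferase read, quantified against mouse IFN-β standard. Mean ± SEM of triplicates, two independent experiments.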
A general note: Reporter assays use an easily measured gene product as a stand-in for the process of interest.

Assay [3] deals with Toll-like receptor 4 (Homo sapiens) (UniProt O00206). The assay is described as follows: Activation of human TLR4 transfected in HEK293 cells after 18 hrs by SEAP assay relative to N-cyclohexyl-2-(4-oxo-3-phenyl-4,5-dihydro-3H-pyrimido[5,4-b]indol-2-ylthio)acetamide. Format: cell-based. Also noted: concentration or dose not given beside the values. Put shortly: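 Human TLR4 HEK-Blue cells (2.5 × 10^4/well) given compound at 10 μM for 18 h, 0.5% DMSO vehicle; SEAP in supernatant read at 630 nm, normalized to reference hit set at 100. LPS 10 ng/mL positive control.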

In the next assay the test system is BMDC. The assay is described as follows: Induction of IL6 secretion in C57BL/6 mouse TLR4 deficient BMDC cells at 10 uM after 18 hrs by ELISA. Format: functional, cell-based. A digest of the protocol: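 BMDC from Tlr4–/– mice (backcrossed 10 generations onto C57BL/6) and wild-type mice incubated with 10 μM compound for 18 h; IL-6 in culture supernatants by ELISA.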
Background: ELISA stands for enzyme-linked immunosorbent assay.

Assay [4] concerns the target T1, Toll-like receptor 4 (Mus musculus). Briefly: Activation of TLR4 in C57BL/6 mouse BMDC cells assessed as AUC of IP10 release at 5 uM after 18 hrs by ELISA relative to N-cyclohexyl-2-(4-oxo-3-phenyl-4,5-dihydro-3H-pyrimido[5,4-b]indol-2-ylthio)acetamide. Format: cell-based.
Assay [5] shares this target. Briefly: Activation of mouse TLR4 transfected in HEK293 cells assessed as NFkappaB activation after 20 to 24 hrs by SEAP assay. Format: cell-based. Put shortly:
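Human or mouse TLR4 HEK-Blue cells (2.5 × 10^4/well) incubated with graded concentrations for 20–24 h; NFκB-driven SEAP in culture supernatant measured colorimetrically.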

Assay [6] concerns the target Toll-like receptor 4/MD-2/CD14 (Mus musculus) (UniProt Q9QUK6+Q9JHF9+P10810). Briefly: Activation of mouse TLR4/MD-2/CD14 complex in HEK293 cells assessed as NFkappaB activation by SEAP assay in presence of LPS-RS.
Assay [7] addresses T1, Toll-like receptor 4 (Mus musculus). The assay is described as follows: Activation of TLR4-mediated type 1 IFN release in C57BL/6 mouse BMDC cells assessed as IP10 level after overnight incubation by ELISA. Format: cell-based. A digest of the protocol: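 Wild-type BMDC incubated overnight with graded concentrations, 0.5% DMSO vehicle; IP-10 in supernatants by ELISA as surrogate of type I IFN. Mean ± SEM of triplicates; two independent experiments.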

Assay [8] deals with Toll-like receptor 4 (Homo sapiens) (UniProt O00206). Briefly: Activation of TLR4 in human PBMC cells assessed as AUC of IL8 release at 10 uM after 18 hrs by ELISA relative to N-cyclohexyl-2-(4-oxo-3-phenyl-4,5-dihydro-3H-pyrimido[5,4-b]indol-2-ylthio)acetamide. Format: cell-based. A digest of the protocol:
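Human PBMC from buffy coats, 1 × 10^6/mL in complete RPMI, 18 h at 37 °C, 5% CO2 with compound at 10 μM; IL-8 in supernatant by ELISA, normalized to reference hit set at 100. LPS 10 ng/mL positive control.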

Assay [9] has as its target Toll-like receptor 2 (Homo sapiens) (UniProt O60603). Briefly: Activation of human TLR2 transfected in HEK293 cells at 10 uM after 20 to 24 hrs by SEAP assay. Format: cell-based.
The target in assay [10] is T1, Toll-like receptor 4 (Mus musculus). Briefly: Activation of mouse TLR4 transfected in HEK293 cells after 18 hrs by SEAP assay relative to N-cyclohexyl-2-(4-oxo-3-phenyl-4,5-dihydro-3H-pyrimido[5,4-b]indol-2-ylthio)acetamide. Format: cell-based. Put shortly:
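Mouse TLR4 HEK-Blue cells (2.5 × 10^4/well) given titrated doses 312 nM–10 μM for 18 h, 0.5% DMSO vehicle; SEAP at 630 nm. Percent-activity curves, AUC by trapezoid method, normalized to reference hit set at 100. LPS 10 ng/mL control.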

Calls of active or inactive are those of the source. The rule behind the calls is not given here.

Sequence of Toll-like receptor 4 (Homo sapiens) (O00206 whole entry): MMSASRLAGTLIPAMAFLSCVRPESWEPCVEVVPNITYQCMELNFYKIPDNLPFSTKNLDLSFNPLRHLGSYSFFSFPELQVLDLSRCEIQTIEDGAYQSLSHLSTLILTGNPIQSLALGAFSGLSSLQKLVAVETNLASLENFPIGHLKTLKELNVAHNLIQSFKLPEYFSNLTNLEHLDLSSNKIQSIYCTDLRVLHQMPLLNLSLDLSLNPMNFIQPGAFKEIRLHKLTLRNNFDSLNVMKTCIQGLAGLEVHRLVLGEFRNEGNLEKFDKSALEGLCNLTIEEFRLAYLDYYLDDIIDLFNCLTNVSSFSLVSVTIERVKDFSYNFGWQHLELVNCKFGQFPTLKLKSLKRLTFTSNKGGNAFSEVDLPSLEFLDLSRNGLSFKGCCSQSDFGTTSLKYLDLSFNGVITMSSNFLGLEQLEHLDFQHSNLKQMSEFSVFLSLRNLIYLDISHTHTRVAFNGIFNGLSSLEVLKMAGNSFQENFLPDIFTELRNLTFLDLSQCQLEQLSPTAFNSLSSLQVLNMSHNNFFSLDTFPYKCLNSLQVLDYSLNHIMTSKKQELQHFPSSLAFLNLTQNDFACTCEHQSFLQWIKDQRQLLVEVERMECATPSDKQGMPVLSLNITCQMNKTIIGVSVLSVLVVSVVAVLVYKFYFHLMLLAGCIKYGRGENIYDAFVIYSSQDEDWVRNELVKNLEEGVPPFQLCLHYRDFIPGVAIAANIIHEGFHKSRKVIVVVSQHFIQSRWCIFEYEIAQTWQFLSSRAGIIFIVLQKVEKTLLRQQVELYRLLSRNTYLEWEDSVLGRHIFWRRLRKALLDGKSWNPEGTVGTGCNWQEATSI
Sequence of Toll-like receptor 2 (Homo sapiens) (O60603 whole entry): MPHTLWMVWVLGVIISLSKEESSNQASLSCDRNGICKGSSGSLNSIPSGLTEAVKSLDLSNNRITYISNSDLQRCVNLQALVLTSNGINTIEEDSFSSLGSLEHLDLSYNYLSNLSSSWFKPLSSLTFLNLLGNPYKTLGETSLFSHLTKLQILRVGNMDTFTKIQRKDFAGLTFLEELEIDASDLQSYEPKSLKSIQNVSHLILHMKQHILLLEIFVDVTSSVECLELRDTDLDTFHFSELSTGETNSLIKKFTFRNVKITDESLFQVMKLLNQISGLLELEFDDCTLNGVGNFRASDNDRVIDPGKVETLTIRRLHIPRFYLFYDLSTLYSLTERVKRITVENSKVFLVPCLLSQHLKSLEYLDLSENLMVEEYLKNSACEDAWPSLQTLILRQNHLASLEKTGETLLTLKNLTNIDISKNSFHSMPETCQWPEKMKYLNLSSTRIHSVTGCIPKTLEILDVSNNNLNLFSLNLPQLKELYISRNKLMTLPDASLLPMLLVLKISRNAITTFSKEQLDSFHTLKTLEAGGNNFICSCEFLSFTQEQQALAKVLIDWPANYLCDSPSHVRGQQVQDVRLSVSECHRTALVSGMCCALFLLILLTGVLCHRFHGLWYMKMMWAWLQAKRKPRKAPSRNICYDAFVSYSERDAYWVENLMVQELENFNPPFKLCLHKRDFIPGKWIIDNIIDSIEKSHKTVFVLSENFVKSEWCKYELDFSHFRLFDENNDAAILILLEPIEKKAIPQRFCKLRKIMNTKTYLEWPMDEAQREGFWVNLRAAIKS
Sequence of Toll-like receptor 5 (Homo sapiens) (O60602 whole entry): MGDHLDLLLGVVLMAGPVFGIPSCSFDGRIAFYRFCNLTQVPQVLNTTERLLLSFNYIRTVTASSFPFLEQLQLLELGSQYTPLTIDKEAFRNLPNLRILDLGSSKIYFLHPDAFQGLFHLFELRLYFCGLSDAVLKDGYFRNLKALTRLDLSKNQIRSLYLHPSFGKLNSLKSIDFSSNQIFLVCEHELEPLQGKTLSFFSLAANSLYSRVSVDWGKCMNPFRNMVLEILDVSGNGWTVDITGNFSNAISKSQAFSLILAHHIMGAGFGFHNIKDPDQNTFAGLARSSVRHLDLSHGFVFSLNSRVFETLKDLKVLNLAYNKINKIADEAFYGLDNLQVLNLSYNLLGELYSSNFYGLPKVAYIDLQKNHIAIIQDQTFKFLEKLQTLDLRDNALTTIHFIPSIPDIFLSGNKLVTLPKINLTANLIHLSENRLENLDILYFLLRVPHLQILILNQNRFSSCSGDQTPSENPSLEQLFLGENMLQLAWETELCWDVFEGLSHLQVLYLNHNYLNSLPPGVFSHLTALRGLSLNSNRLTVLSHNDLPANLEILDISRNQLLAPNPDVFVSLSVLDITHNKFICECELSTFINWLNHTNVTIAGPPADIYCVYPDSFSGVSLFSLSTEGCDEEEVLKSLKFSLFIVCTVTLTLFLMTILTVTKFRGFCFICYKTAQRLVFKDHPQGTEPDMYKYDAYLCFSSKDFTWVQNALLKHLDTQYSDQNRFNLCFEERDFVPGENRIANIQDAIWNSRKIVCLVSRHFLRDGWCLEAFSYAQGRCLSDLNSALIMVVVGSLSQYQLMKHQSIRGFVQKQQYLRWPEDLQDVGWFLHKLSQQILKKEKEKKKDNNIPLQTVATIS

As for `O=C(CSc1nc2c([nH]c3ccccc32)c(=O)n1-c1ccccc1)NC1CCCCC1`, the outcome (in assay [1]; in the assay on BMDC; in assay [9]) was inactive. Also, the Activity entry in assay [2] is “Dose-dependent effect”; in assay [3] it was 100%; in assay [4], 100%; in assay [5] it was “Dose-dependent effect”; in assay [6], “Dose-dependent effect”; in assay [7], “Dose-dependent effect”. The Activity in assay [8] and in assay [10] was 100% each time.

The record behind these values is ChEMBL document CHEMBL2384907, “Identification of substituted pyrimido[5,4-b]indoles as selective Toll-like receptor 4 ligands” (J Med Chem, 2013).
